ChEMBL document CHEMBL4346654 (Eur J Med Chem, 2019)
≈ marks a conversion by molar mass, not a printed value.

How the values were obtained:
Staphylococcus aureus [1] = assay: Antibacterial activity against MLS-resistant Staphylococcus aureus PU 32 expressing inducible ermA gene assessed as reduction in microbial growth by CLSI based two-fold broth dilution method; format: functional
Streptococcus pneumoniae [2] = assay: Antibacterial activity against erythromycin-susceptible Streptococcus pneumoniae ATCC49619 assessed as reduction in microbial growth by CLSI based two-fold broth dilution method; format: functional
Streptococcus pneumoniae [3] = assay: Bactericidal activity against erythromycin-susceptible Streptococcus pneumoniae ATCC49619 pretreated followed by subculture in absence of compound measured after 24 hrs; format: functional
Method in brief: (§1)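 Isolates were identified by 16S rDNA sequencing. MIC was determined by CLSI-recommended two-fold broth dilution. For MBC, samples from 1–8 fold MIC were transferred to culture medium and subcultured for 24 h without antibiotic.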

Haemophilus influenzae [4] = assay: Antibacterial activity against azithromycin-susceptible Haemophilus influenzae ATCC 49247 assessed as reduction in microbial growth by CLSI based two-fold broth dilution method; format: functional
Streptococcus pneumoniae [5] = assay: Antibacterial activity against Streptococcus pneumoniae 07P390 expressing constitutive ermB gene assessed as reduction in microbial growth by CLSI based two-fold broth dilution method; format: functional
Streptococcus pneumoniae [6] = assay: Antibacterial activity against penicillin-susceptible Streptococcus pneumoniae PU 09 expressing mef gene assessed as reduction in microbial growth by CLSI based two-fold broth dilution method; format: functional
Streptococcus pneumoniae [7] = assay: Bactericidal activity against penicillin-susceptible Streptococcus pneumoniae PU 09 expressing mef gene pretreated followed by subculture in absence of compound measured after 24 hrs; format: functional; method in brief: as §1
Streptococcus pneumoniae [8] = assay: Selectivity ratio of MBC to MIC for penicillin-susceptible Streptococcus pneumoniae PU 09 expressing mef gene; format: functional; method in brief: as §1
Streptococcus pneumoniae [9] = assay: Bactericidal activity against Streptococcus pneumoniae 07P390 expressing constitutive ermB gene pretreated followed by subculture in absence of compound measured after 24 hrs; format: functional; method in brief: as §1
Streptococcus pneumoniae [10] = assay: Selectivity ratio of MBC to MIC for Streptococcus pneumoniae 07P390 expressing constitutive ermB gene; format: functional; method in brief: as §1
Haemophilus influenzae [11] = assay: Bactericidal activity against azithromycin-susceptible Haemophilus influenzae ATCC 49247 pretreated followed by subculture in absence of compound measured after 24 hrs; format: functional; method in brief: as §1
Haemophilus influenzae [12] = assay: Selectivity ratio of MBC to MIC for azithromycin-susceptible Haemophilus influenzae ATCC 49247; format: functional; method in brief: as §1
Streptococcus pyogenes [13] = assay: Antibacterial activity against MLS-resistant Streptococcus pyogenes 01-968 expressing inducible ermB gene assessed as reduction in microbial growth by CLSI based two-fold broth dilution method; format: functional
Streptococcus pyogenes [14] = assay: Bactericidal activity against MLS-resistant Streptococcus pyogenes 01-968 expressing inducible ermB gene pretreated followed by subculture in absence of compound measured after 24 hrs; format: functional
Method in brief: (§2)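 MBC assay. Following MIC determination by CLSI standard two-fold broth dilution, samples at 1–8 fold MIC were transferred to fresh culture medium. They were subcultured for 24 h without antibiotic. Isolates were identified by 16S rDNA sequencing. S. aureus ATCC 29213 was used as a control strain.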

Streptococcus pyogenes [15] = assay: Selectivity ratio of MBC to MIC for MLS-resistant Streptococcus pyogenes 01-968 expressing inducible ermB gene; format: functional
Method in brief: (§3)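 MBC/MIC ratio. MIC was measured by CLSI standard two-fold broth dilution. MBC was measured by transferring samples at 1–8 fold MIC to culture medium and subculturing for 24 h without antibiotic. Isolates were identified by 16S rDNA sequencing.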

Staphylococcus aureus [16] = assay: Bactericidal activity against MLS/methicillin-resistant Staphylococcus aureus PU 32 expressing inducible ermA gene pretreated followed by subculture in absence of compound measured after 24 hrs; format: functional; method in brief: as §2
Staphylococcus aureus [17] = assay: Selectivity ratio of MBC to MIC for MLS/methicillin-resistant Staphylococcus aureus PU 32 expressing inducible ermA gene; format: functional; method in brief: as §3
Staphylococcus aureus [18] = assay: Antibacterial activity against MLS-resistant Staphylococcus aureus PU 20 expressing constitutive ermC gene assessed as reduction in microbial growth by CLSI based two-fold broth dilution method; format: functional
Staphylococcus aureus [19] = assay: Bactericidal activity against MLS-resistant Staphylococcus aureus PU 20 expressing constitutive ermC gene pretreated followed by subculture in absence of compound measured after 24 hrs; format: functional; method in brief: as §2
Streptococcus pyogenes [20] = assay: Antibacterial activity against MLS-resistant Streptococcus pyogenes 12-206 expressing constitutive ermA gene assessed as reduction in microbial growth by CLSI based two-fold broth dilution method; format: functional
Streptococcus pyogenes [21] = assay: Bactericidal activity against MLS-resistant Streptococcus pyogenes 12-206 expressing constitutive ermA gene pretreated followed by subculture in absence of compound measured after 24 hrs; format: functional; method in brief: as §2
Streptococcus pyogenes [22] = assay: Selectivity ratio of MBC to MIC for MLS-resistant Streptococcus pyogenes 12-206 expressing constitutive ermA gene; format: functional; method in brief: as §3
Streptococcus pyogenes [23] = assay: Antibacterial activity against Streptococcus pyogenes 12-207 expressing mef gene assessed as reduction in microbial growth by CLSI based two-fold broth dilution method; format: functional
Streptococcus pyogenes [24] = assay: Bactericidal activity against Streptococcus pyogenes 12-207 expressing mef gene pretreated followed by subculture in absence of compound measured after 24 hrs; format: functional; method in brief: as §1
Streptococcus pyogenes [25] = assay: Selectivity ratio of MBC to MIC for Streptococcus pyogenes 12-207 expressing mef gene; format: functional; method in brief: as §1
Moraxella catarrhalis [26] = assay: Antibacterial activity against erythromycin-susceptible Moraxella catarrhalis 13L332 assessed as reduction in microbial growth by CLSI based two-fold broth dilution method; format: functional
Moraxella catarrhalis [27] = assay: Bactericidal activity against erythromycin-susceptible Moraxella catarrhalis 13L332 pretreated followed by subculture in absence of compound measured after 24 hrs; format: functional; method in brief: as §1
Moraxella catarrhalis [28] = assay: Selectivity ratio of MBC to MIC for erythromycin-susceptible Moraxella catarrhalis 13L332; format: functional; method in brief: as §1
[29] = AUCinfinity in Sprague-Dawley rat at 20 mg/kg, po after 0.25 to 24 hrs by LC-MS/MS analysis; format: ADME, organism-based; parameters: dose 20 mg/kg, time infinity, route oral; settings: in vivo
Method in brief: (§4)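 Male SD rats were given a single 20 mg/Kg oral dose. Blood was sampled at 0.25, 0.5, 1, 2, 4, 6, 8 and 24 h and centrifuged at 2500 g for 5 min at 4 °C. Drug levels were quantified by LC-MS/MS. t1/2, Cmax, Tmax, CL, MRT and AUC were calculated from the concentration–time data.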

[30] = AUC (0 to t) in Sprague-Dawley rat at 20 mg/kg, po after 0.25 to 24 hrs by LC-MS/MS analysis; format: ADME, organism-based; parameters: time upper 24 hr, dose 20 mg/kg, time lower 0.25 hr, route oral; settings: in vivo; method in brief: as §4
[31] = Half life in Sprague-Dawley rat at 20 mg/kg, po after 0.25 to 24 hrs by LC-MS/MS analysis; format: ADME, organism-based; settings: in vivo; method in brief: as §4
[32] = MRT in Sprague-Dawley rat at 20 mg/kg, po after 0.25 to 24 hrs by LC-MS/MS analysis; format: ADME, organism-based; settings: in vivo; method in brief: as §4
[33] = Tmax in Sprague-Dawley rat at 20 mg/kg, po after 0.25 to 24 hrs by LC-MS/MS analysis; format: ADME, organism-based; settings: in vivo; method in brief: as §4
[34] = Cmax in Sprague-Dawley rat at 20 mg/kg, po after 0.25 to 24 hrs by LC-MS/MS analysis; format: ADME, organism-based; parameters: dose 20 mg/kg, route oral; settings: in vivo; method in brief: as §4
Cytochrome P450 3A4 = Cytochrome P450 3A4 (Homo sapiens, UniProt P08684); assay: Inhibition of CYP3A4 in human liver microsomes assessed as reduction in metabolite formation using midazolam as substrate incubated for 10 mins in presence of NADPH by HPLC based mass spectrometric method; format: ADME
Method in brief: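 Human liver microsome CYP3A4 with midazolam substrate in 0.1 M potassium phosphate buffer was prewarmed at 37 °C for 5 min. Compound and 25 mM NADPH solution (stock) were added, then incubated at 37 °C for 10 min. Ketoconazole served as the positive inhibitor. Metabolite was measured by UPLC–triple quadrupole MS as the metabolite/internal standard peak area ratio, and IC50 was derived by curve fitting.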

Rattus norvegicus [35] = assay: Ratio of test compound half life to telithromycin half life in Sprague-Dawley rat at 20 mg/kg, po after 0.25 to 24 hrs by LC-MS/MS analysis; format: ADME, organism-based; settings: in vivo
[36] = Ratio of test compound MRT to telithromycin MRT in Sprague-Dawley rat at 20 mg/kg, po after 0.25 to 24 hrs by LC-MS/MS analysis; format: ADME, organism-based; settings: in vivo
Rattus norvegicus [37] = assay: Ratio of test compound plasma clearance to telithromycin plasma clearance in Sprague-Dawley rat at 20 mg/kg, po after 0.25 to 24 hrs by LC-MS/MS analysis; format: ADME, organism-based; settings: in vivo
Rattus norvegicus [38] = assay: Ratio of test compound AUC to telithromycin AUC in Sprague-Dawley rat at 20 mg/kg, po after 0.25 to 24 hrs by LC-MS/MS analysis; format: ADME, organism-based; settings: in vivo

Cytochrome P450 3A4, sequence (P08684 whole entry): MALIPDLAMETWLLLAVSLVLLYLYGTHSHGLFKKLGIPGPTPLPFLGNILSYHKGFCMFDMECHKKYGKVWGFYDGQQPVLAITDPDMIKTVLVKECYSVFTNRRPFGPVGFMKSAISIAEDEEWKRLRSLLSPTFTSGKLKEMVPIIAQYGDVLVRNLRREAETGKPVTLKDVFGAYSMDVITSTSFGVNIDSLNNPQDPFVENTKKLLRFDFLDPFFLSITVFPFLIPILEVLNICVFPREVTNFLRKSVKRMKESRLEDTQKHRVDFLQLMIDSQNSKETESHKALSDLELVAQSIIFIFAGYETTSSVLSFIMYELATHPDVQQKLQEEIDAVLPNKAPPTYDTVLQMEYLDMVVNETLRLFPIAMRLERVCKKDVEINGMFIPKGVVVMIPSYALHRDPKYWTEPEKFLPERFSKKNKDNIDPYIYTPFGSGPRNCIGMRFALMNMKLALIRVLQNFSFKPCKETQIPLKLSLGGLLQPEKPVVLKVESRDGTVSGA

For `CC[C@H]1OC(=O)[C@@](C)(F)C(=O)[C@H](C)[C@@H](O[C@@H]2O[C@H](C)C[C@H](N(C)C)[C@H]2O)[C@](C)(OC)C[C@@H](C)/C(=N\OC/C=C/c2ccc3c(c2)c(=O)c(C(N)=O)cn3CC)[C@H](C)[C@H]2OC(=O)O[C@@]21C`, the MIC (Staphylococcus aureus [1]) was 0.5 µg/mL, the MIC (Streptococcus pneumoniae [2]) was ≤ 0.008 µg/mL and the MBC (Streptococcus pneumoniae [3]) was ≤ 0.008 µg/mL. For the same molecule, the MIC (Haemophilus influenzae [4]) was 32 µg/mL, the MIC (Streptococcus pneumoniae [5]) was 0.062 µg/mL and the MIC (Streptococcus pneumoniae [6]) was 0.25 µg/mL. The MBC (Streptococcus pneumoniae [7]) was 0.25 µg/mL (≈ 0.277 µM), the Selectivity ratio (Streptococcus pneumoniae [8]) was 1 and the MBC (Streptococcus pneumoniae [9]) was > 0.5 µg/mL. For the same molecule, the Selectivity ratio (Streptococcus pneumoniae [10]) was >8, the MBC (Haemophilus influenzae [11]) was 256 µg/mL (≈ 284 µM) and the Selectivity ratio (Haemophilus influenzae [12]) was 8. For the same molecule, the MIC (Streptococcus pyogenes [13]) was ≤ 0.002 µg/mL, the MBC (Streptococcus pyogenes [14]) was > 0.016 µg/mL and the Selectivity ratio (Streptococcus pyogenes [15]) was >8. For the same molecule, the MBC (Staphylococcus aureus [16]) was > 4 µg/mL, the Selectivity ratio (Staphylococcus aureus [17]) was >8 and the MIC (Staphylococcus aureus [18]) was 128 µg/mL. The MBC (Staphylococcus aureus [19]) was > 256 µg/mL, the MIC (Streptococcus pyogenes [20]) was 0.5 µg/mL and the MBC (Streptococcus pyogenes [21]) was > 4 µg/mL. For the same molecule, the Selectivity ratio (Streptococcus pyogenes [22]) was >8, the MIC (Streptococcus pyogenes [23]) was 0.062 µg/mL and the MBC (Streptococcus pyogenes [24]) was 0.5 µg/mL (≈ 0.555 µM). For the same molecule, the Selectivity ratio (Streptococcus pyogenes [25]) was 8, the MIC (Moraxella catarrhalis [26]) was 4 µg/mL and the MBC (Moraxella catarrhalis [27]) was > 32 µg/mL. For the same molecule, the Selectivity ratio (Moraxella catarrhalis [28]) was >8, the AUC [29] was 1538 ng·h/mL and the AUC(0-t) [30] was 1460 ng·h/mL. It also gave a half-life [31] of 3.03 h, an MRT [32] of 7.42 h and a Tmax [33] of 7 h. For the same molecule, the Cmax [34] was 124 ng/mL, the IC50 (Cytochrome P450 3A4) was 5.14 µM and the Ratio (Rattus norvegicus [35]) was 2.5 to 3.6. The Ratio [36] was 2.3 to 2.6, the Ratio (Rattus norvegicus [37]) was 1.5 and the “Ratio AUC” value (Rattus norvegicus [38]) was 1.6.
